Source: PubChem BioAssay (several laboratories)
This is a sample that favours compounds with a hit; in the whole collection about 6.4% have one here.
Tb MetRS inh – T. brucei MetRS inhibitors, primary screen, biochemical, luminescence. methionyl-tRNA synthetase (Trypanosoma brucei brucei). purified T. brucei MetRS, ATP depletion, Kinase-Glo luminescence. inhibition, % at 11.9 µM. 0.4% of 360,000 active;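 active = inhibition above a per-plate cutoff of the control wells' mean inhibition plus 3 SD, cut at about 5.5% in these data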
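Dosing: 11.9 µM single point; system: parasite MetRS enzyme; technique: luminescence of leftover ATP; times: 15 min enzyme-compound preincubation, 2 h reaction, 10 min detection, 25 °C; replicates: each compound tested once; read-out basis: percent inhibition relative to median high and low control wells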
CHOP inh – inhibitors of CHOP promoter induction, primary screen, cell-based, unfolded protein response, luciferase reporter; AID 2732, 2010; 3.8% of 220,000 active; CHO-K1 CHOP-promoter luciferase, tunicamycin-induced, 15-18 h; inhibition, % at 10 µM;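 active = compounds that reduced the stress-induced luciferase reporter signal by more than about 70% of percent inhibition, limit read from the data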
WT yeast gro inh – growth inhibition of WT strain, primary screen, mitochondrial fusion inhibitor project, WT and mutant strains, chemical genetic. mitochondrial fusion phenotypic screen. inhibition, % at 10 µM. 2.1% of 190,000 active; in the data active = inhibition above about 58%; tested in S. cerevisiae
NR3A LBD binder – binders of NR3A ligand-binding domain, primary screen, biophysical, differential scanning fluorimetry, uHTS | Glutamate receptor ionotropic, NMDA 3A (GRIN3A) ligand-binding domain | 2.5% of 340,000 active | Tm shift relative to glycine control, % at 25 µM | NR3A LBD differential scanning fluorimetry, Tm shift; 0% = protein alone, 100% = glycine-bound protein | AID 1259313, 2017;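 active = melting temperature shift of at least 10% of the positive control shift, at one fixed dose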
MPTP inh – mitochondrial permeability transition pore inhibitors, primary screen, biochemical, isolated mouse mitochondria, absorbance; Ca2+ swelling absorbance, 30 min; inhibition, % at 10 µM; 1.4% of 360,000 active;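 active = inhibition of 50% or more, scaled per plate between neutral and stimulator controls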
EBV gp42 inh – Epstein-Barr virus gp42 inhibitors, primary screen, biochemical, uHTS, fluorescence polarization. Fluorescence polarization binding assay, mP read-out. inhibition, % (tested at 21.74 µM). AID 1085, 2008. 0.42% of 220,000 active. Glycoprotein 42 (Epstein-Barr virus (strain AG876)), Q1HVG2; in the data active = inhibition above about 50%
Target sequence (Q1HVG2 whole entry, looked up): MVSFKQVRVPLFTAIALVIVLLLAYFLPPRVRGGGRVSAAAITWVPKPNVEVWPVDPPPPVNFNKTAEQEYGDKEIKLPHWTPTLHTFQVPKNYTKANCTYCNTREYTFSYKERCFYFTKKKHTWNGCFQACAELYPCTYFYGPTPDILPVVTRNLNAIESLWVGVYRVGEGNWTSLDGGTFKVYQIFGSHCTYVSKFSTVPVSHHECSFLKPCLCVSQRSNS
MPTP counter – fluorescence retest of MPTP screen hits in isolated mitochondria, single concentration | shares compounds with MPTP inh | membrane potential, Rhodamine 123 fluorescence | inhibition, % at 10 µM | 78% of 5,000 active; in the data active = inhibition above about 22%
MPTP swell DR – mitochondrial permeability transition pore inhibitors, dose response, biochemical, absorbance, uHTS hits; shares compounds with MPTP inh; IC50, µM; AID 651561, 2012; 58% of 780 active; isolated mitochondria swelling; in the data active = IC50 below about 20 µM
MPTP cs DR – fluorescent counter-screen in isolated mitochondria, dose response, counter-screen for MPTP inhibitor project, biochemical, fluorescence, uHTS hits; shares compounds with MPTP inh; isolated mitochondria counterscreen, fluorescence read-out; IC50, µM; 49% of 780 active; AID 651564, 2012; in the data active = IC50 below about 80 µM
Each line names hits and unclear results; the compound was inactive in the other large screens (follow-up assays come after a bar, where shown).

S=C(NCCc1ccccc1)NC1CCC(NC(=S)NCCc2ccccc2)CC1 (stereo not drawn)	none
O=C(Nc1ccc(N2CCOCC2)cc1)c1csc(COCCO)n1	none (no result: CHOP inh, WT yeast gro inh, NR3A LBD binder, EBV gp42 inh)
O=S(=O)(Cc1nnnn1-c1ccc(Br)cc1)c1ccccc1	none (no result: CHOP inh, WT yeast gro inh, NR3A LBD binder, EBV gp42 inh)
O=C(Nc1ccc(Cl)c(Cl)c1)Nc1nnc(CSc2ccccc2)s1	CHOP inh 77.0, MPTP inh 75.4 | MPTP counter 39.8
O=C(Nc1ccc(Br)cc1)c1ccco1	none
Cn1c(SCC(=O)N/N=C/c2cc([N+](=O)[O-])ccc2O)nnc1-c1ccccc1	none (no result: WT yeast gro inh)
O=C(/C=C/c1ccc(Cl)cc1Cl)NCCSCc1ccccc1	WT yeast gro inh 59, MPTP inh 92 | MPTP counter 82
CCC1Sc2ccc(S(=O)(=O)Nc3ccc(OC)c(OC)c3)cc2NC1=O (stereo not drawn)	MPTP inh 95 (no result: CHOP inh, WT yeast gro inh, EBV gp42 inh) | MPTP counter 87
Cc1nn(-c2ccc(N3CCCCC3)nn2)c(C)c1CCC(=O)Nc1cccc(F)c1	none (no result: CHOP inh, WT yeast gro inh, EBV gp42 inh)
CC(=O)Nc1ccc(S(=O)(=O)Nc2ccc3nc(C)sc3c2)cc1	MPTP inh 59 (no result: CHOP inh, WT yeast gro inh, EBV gp42 inh) | MPTP counter 83
COc1ccc(OCC(=O)Nc2ccccc2C(=O)Nc2ccc(C(=O)O)cc2)cc1	none (no result: CHOP inh, WT yeast gro inh, EBV gp42 inh)
OCCN1CCN(c2ncnc3c2ncn3[C@H]2CN(Cc3cccs3)C[C@@H](CO)O2)CC1	MPTP inh 57 (no result: CHOP inh, WT yeast gro inh, NR3A LBD binder, EBV gp42 inh) | MPTP counter inactive | MPTP swell DR inactive | MPTP cs DR inactive
O=c1oc2cc(Oc3c([N+](=O)[O-])cc(C(F)(F)F)cc3[N+](=O)[O-])ccc2c2c1CCCC2	CHOP inh 94.5, WT yeast gro inh 62.2, MPTP inh 85.5 | MPTP counter 88.6
CNC(=S)Nc1ccc([N+](=O)[O-])c(C)c1	MPTP inh 62 | MPTP counter 78
Cn1nccc1C(=O)Nc1sc2c(c1C#N)CCCC2	none (no result: CHOP inh, WT yeast gro inh, EBV gp42 inh)
O=C(Nc1cccs1)Nc1c(F)c(F)c(F)c(F)c1F	MPTP inh 96 | MPTP counter 84
CN(Cc1ccccc1)c1nc(-c2cccc([N+](=O)[O-])c2)nc2ccccc12	MPTP inh 67 | MPTP counter inactive | MPTP swell DR 19 | MPTP cs DR inactive
COc1ccc(N(C(=O)COc2ccc(C)cc2)S(=O)(=O)c2ccc(C)cc2)cc1	none
CN(C)S(=O)(=O)Oc1ccc(C(=O)Nc2cccc(C(F)(F)F)c2)cc1	MPTP inh 74 | MPTP counter 82
Cc1nn(C)c(C)c1CN(C)S(=O)(=O)c1ccc2ccccc2c1	MPTP inh 110 | MPTP counter 102
COC(=O)CNC(c1ccccc1)c1cc(C)ccc1NC(=O)CNC(=O)OCc1ccccc1 (stereo not drawn)	none
CCCOc1ccc(C(=O)NNC(=S)NC(=O)c2cc(-c3ccc(Cl)cc3)nc3ccccc23)cc1	CHOP inh 72.1, NR3A LBD binder 13.6, MPTP inh 93.3 | MPTP counter 20.2
Cc1noc(C)c1COc1ccccc1C(=O)N1CCN(S(=O)(=O)c2ccccc2Br)CC1	none (no result: CHOP inh, WT yeast gro inh, EBV gp42 inh)
O=c1[nH]nc(Cc2ccc(-c3ccc(Cl)cc3)o2)c2ccccc12	MPTP inh 64 | MPTP counter inactive | MPTP swell DR inactive | MPTP cs DR 10
O=C(Nc1ccc(Cl)cc1)Nc1nnc(CSCc2ccccc2Cl)s1	MPTP inh 79.1 | MPTP counter 56.8
COCCNC(=O)C1CCC(CNS(=O)(=O)c2c(C)cc(C)cc2C)CC1 (stereo not drawn)	none (no result: CHOP inh, WT yeast gro inh, EBV gp42 inh)
O=C(c1ccc2c(=O)n(C3CCCC3)c(=S)[nH]c2c1)N1CCc2ccccc21	MPTP inh 79.6 | MPTP counter 68.6
CCCCNC(=S)Nc1ccc(Oc2ccccc2)cc1	WT yeast gro inh 65, MPTP inh 76 | MPTP counter 91
Cc1sc2nc(C3CC3)nc(SCC(=O)NCc3ccco3)c2c1C	none
Cn1c(SC(C(=O)Nc2ccc(F)cc2)c2ccccc2)nc2ccccc21 (stereo not drawn)	MPTP inh 64 | MPTP counter 66
CC1=NN(c2ccccc2)C(c2ccco2)C1 (stereo not drawn)	none (no result: CHOP inh, WT yeast gro inh, EBV gp42 inh)
Cc1ccc(-c2nc(CCN3C(=O)c4ccccc4C3=O)cs2)cc1	none
CC(C)C(NS(=O)(=O)c1ccccc1)C(=O)OCC(=O)NNC(=O)c1ccccc1 (stereo not drawn)	none (no result: CHOP inh, WT yeast gro inh, EBV gp42 inh)
COc1ccc(-n2cccc2/C=C2\C(=N)N3N=C(C(C)C)SC3=NC2=O)cc1	none
Cc1nc2ccccc2n1Cc1ccccc1Br	MPTP inh 73 (no result: CHOP inh, WT yeast gro inh, EBV gp42 inh) | MPTP counter 81
COc1ccc2c(c1)[C@H]1[C@H](CO2)[C@H](c2ccccc2)[C@]2(C)C(=O)Nc3ccc(F)cc3C(=O)N12	none (no result: CHOP inh, WT yeast gro inh, EBV gp42 inh)
CC(C)CC(=O)NC(NC(=S)Nc1sc2c(c1C#N)CCCC2)C(Cl)(Cl)Cl (stereo not drawn)	CHOP inh 79, MPTP inh 90 | MPTP counter 97
CCOc1cc(C2CC(=O)N3CN(C4CCCCC4)CSC3=C2C#N)ccc1O (stereo not drawn)	none
COc1ccc(C(=O)/C=C/c2cn(CC(O)CN3CCN(C)CC3)c3ccccc23)cc1OC (stereo not drawn)	none (no result: WT yeast gro inh)
CC1(C(=O)Nc2ccc3c(c2)OCO3)CCN1C(=O)Cc1ccc(-c2ccccc2)cc1 (stereo not drawn)	MPTP inh 74.1 (no result: CHOP inh, WT yeast gro inh, NR3A LBD binder, EBV gp42 inh) | MPTP counter 96.0
COc1cc(CNn2cn[nH]c2=S)ccc1OCC(=O)NC(C)(C)C	none (no result: CHOP inh, WT yeast gro inh, EBV gp42 inh)
Nc1cc(N)nc(SCC(=O)NCCC2=CCCCC2)n1	none (no result: CHOP inh, WT yeast gro inh, EBV gp42 inh)
O=C(Nc1ccccc1F)Nc1ccc([N+](=O)[O-])cc1Cl	MPTP inh 90 | MPTP counter 92
CSc1cccc(NC(=O)C2CCN(S(=O)(=O)c3ccc4c(c3)NC(=O)CO4)CC2)c1	none (no result: CHOP inh, WT yeast gro inh, EBV gp42 inh)
O=C(Nc1nnc(C(F)(F)F)s1)c1ccc(Br)s1	WT yeast gro inh 63.0, MPTP inh 77.9 | MPTP counter 74.5
CCCNC(=S)Nc1ccc(Oc2ccccc2)cc1	MPTP inh 58 | MPTP counter 65
COc1ccc(-c2noc(CCC(=O)Nc3ccc4c(c3)OCCO4)n2)cc1	none
CCOC(=O)COc1ccc(S(=O)(=O)NCc2ccncc2)cc1	MPTP inh 88 | MPTP counter 86
